Assay results reported in the RNAGym collection of RNA variant scans (doi:10.1038/nmeth.2970).

B1: NELF-E aptamer (parent)
chain: CCCAACGACUGCCGAGCGAGAUUACGCUUGAGCGCCCCACUGAGGAUGCCCACGGGCGAUUGGGGCACGG
B2: GFP aptamer (parent)
chain: GCUUCUGGACUGCGAUGGGAGCACGAAACGUCGUGGCGCAAUUGGGUGGGGAAAGUCCUUAAAAGAGGGCCACCACAGAAGC

Variants of: B1
Assay: HiTS-RAP
Settings: with NELF-E (Drosophila)
Procedure, shortened: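 Aptamer DNA templates carrying a T7 promoter and ter site were sequenced on an Illumina GAIIx flowcell, then transcribed in situ by T7 RNA polymerase and halted by GST-Tus (30 minutes, 37°C). Clusters were imaged after 30-minute room-temperature equilibration with NELF-E-mOrange at 0.064 to 1000 nM in HEPES binding buffer, and only the first binding curve was used. Intensities were normalised to sequencing intensity and averaged per sequence. Kd came from weighted Hill fits, keeping fits with variance below 1,000,000.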

| Variant | Kd [nM] |
| --- | --- |
| U41G U61A | 34.9 |
| G42A | 49.4 |
| G42C | 44.2 |
| G42U | 10.5 |
| A43C | 76 |
| A43G | 24.6 |
| A43G A59G | 69 |
| A43G A67U | 23.5 |
| A43G G44U | 5.97 |
| A43G U60C | 20.1 |
| A43U | 67 |
| A43U A67U | 37.1 |
| G44A | 42.3 |
| G44C | 27.5 |
| G44U | 7.32 |
| G45A | 47.8 |
| G45C | 39.5 |
| G45U | 6.76 |
| G45U A46G | 5.32 |
| A46C | 9.89 |
| A46G | 26.5 |
| A46G A67G | 36.2 |
| A46G G54A | 129 |

| Variant | Kd [nM] |
| --- | --- |
| A46U | 63.2 |
| A46U A59G | 60.5 |
| A46U U47G | 5.55 |
| U47A | 10.2 |
| U47A A67G | 12 |
| U47A A67U | 10.5 |
| U47A G54A | 15.1 |
| U47C | 9.59 |
| U47G | 6.05 |
| U47G G48U | 6.17 |
| G48A | 9.57 |
| G48C | 85.4 |
| G48U | 5.99 |
| G48U C49G | 5.14 |
| C49A | 20.6 |
| C49G | 9.21 |
| C49U | 19.5 |
| C50A | 14.7 |
| C50G | 6.31 |
| C50U | 12.2 |
| C51A | 8.65 |
| C51G | 4.48 |
| C51U | 6.66 |

| Variant | Kd [nM] |
| --- | --- |
| C51U A52G | 7.06 |
| C51U C66U | 7.21 |
| A52C | 5.64 |
| A52G | 4.24 |
| A52G C53U | 6.67 |
| A52U | 15.4 |
| A52U C66U | 15.1 |
| A52U G56A | 99 |
| A52U G63A | 50.8 |
| A52U G63U | 42.2 |
| A52U U61A | 90.9 |
| C53A | 4.92 |
| C53G | 5.16 |
| C53G G54U | 4.24 |
| C53U | 3.8 |
| C53U G64A | 4.84 |
| G54A | 11.8 |
| G54A A59G | 73.6 |
| G54A C66U | 16.9 |
| G54A G55A | 26.2 |
| G54C | 10.6 |
| G54U | 6.39 |
| G54U G56U | 5.48 |

| Variant | Kd [nM] |
| --- | --- |
| G55A | 7.36 |
| G55A A67U | 11.2 |
| G55A G65U | 6.71 |
| G55C | 7.14 |
| G55U | 6.36 |
| G56A | 10.3 |
| G56C | 37.4 |
| G56U | 5.3 |
| C57A | 13.9 |
| C57G | 6.36 |
| C57U | 5.5 |
| C57U A67G | 4.59 |
| G58A | 9.31 |
| G58C | 65.3 |
| G58U | 9.77 |
| G58U A59G | 5.09 |
| A59C | 110 |
| A59G | 47.9 |
| A59G G64A | 44.7 |
| A59U | 72.2 |
| U60A | 9.5 |
| U60C | 9.28 |
| U60G | 5.2 |

| Variant | Kd [nM] |
| --- | --- |
| U61A | 28.4 |
| U61A A67G | 27.4 |
| U61A A67U | 49.7 |
| U61C | 63.7 |
| U61C A67G | 68.2 |
| U61G | 7.54 |
| U61G G62U | 5.22 |
| G62A | 16.9 |
| G62C | 48.2 |
| G62U | 7.51 |
| G62U G64U | 5.62 |
| G63A | 12.8 |
| G63C | 33.8 |
| G63U | 10.3 |
| G63U G65U | 5.32 |
| G64A | 7.74 |
| G64A A67G | 4.84 |
| G64A A67U | 35.5 |
| G64A G65U | 5.13 |
| G64C | 7.73 |
| G64C G65U | 5.12 |
| G64U | 7.29 |
| G65A | 4.39 |

| Variant | Kd [nM] |
| --- | --- |
| G65C | 14 |
| G65U | 6.03 |
| G65U A67U | 8.45 |
| G65U C66G | 4.98 |
| C66A | 4.61 |
| C66G | 4.38 |
| C66U | 4.61 |
| A67C | 4.99 |
| A67G | 5.33 |
| A67U | 6.41 |
| C68A | 5.29 |
| C68G | 4.57 |
| C68U | 4.59 |
| G69A | 4.82 |
| G69C | 5.52 |
| G69U | 5.33 |
| G70A | 4.46 |
| G70C | 4.44 |
| G70U | 5.07 |

Variants of: B2
Assay: HiTS-RAP
Settings: with EGFP
Procedure, shortened: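 Aptamer templates containing a T7 promoter and ter site were sequenced on an Illumina GAIIx flowcell, transcribed in situ with T7 RNA polymerase and halted with GST-Tus for 30 minutes at 37°C. Clusters were imaged after 30 minutes at room temperature with EGFP-mOrange at 0.04 nM to 625 nM in fivefold steps. Kd was obtained from per-lane weighted Hill fits to decay-corrected, sequencing-normalised, per-sequence mean intensities, geometrically averaged over lanes. Three lanes entered that average, and non-rising sequences were given 125 nM.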

| Variant | Kd [nM] |
| --- | --- |
| U3A | 3.51 |
| U3C | 4.42 |
| U3G | 5.4 |
| U4A | 4.17 |
| U4C | 7.99 |
| U4G | 4.6 |
| C5A | 8.09 |
| C5G | 5.26 |
| C5U | 4.3 |
| U6A | 8.81 |
| U6C | 8.4 |
| U6G | 7.45 |
| G7A | 43.8 |
| G7C | 88.1 |
| G7U | 23.4 |
| G8A | 26.7 |
| G8A G14A | 20.2 |

| Variant | Kd [nM] |
| --- | --- |
| G8C | 61.5 |
| G8U | 5.56 |
| A9C | 8 |
| A9G | 14.8 |
| A9G A27G | 21 |
| A9U | 6.86 |
| C10A | 3.61 |
| C10G | 4.07 |
| C10G A20G | 4.36 |
| C10U | 4.3 |
| C10U A20G | 3.79 |
| C10U A23G | 5.08 |
| C10U A27G | 3.1 |
| C10U A28G | 4.55 |
| C10U A77G | 36 |
| C10U C13U | 15.1 |
